# Results from ChEMBL document CHEMBL6078712, “Triterpenoid phthalimides as selective anti-cancer agents targeting mitochondrial apoptosis” (Eur J Med Chem, 2025).
# pIC50: −log10 of the molar value. Active and inactive are the calls of the source. The calls are words filed in the database; no cut-off is given here.
# Assays:
# [1] = system: CCRF-CEM; assay: Induction of cell cycle arrest in human CCRF-CEM cells assessed as downregulation of total AKT expression at 5 times IC50 incubated for 24 hrs by Western blotting analysis; assay type: functional, cell-based
# Procedure, shortened: (§1)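 30 µg protein per lane on SDS-PAGE, transferred to nitrocellulose, blocked in 5 % BSA/TBS-Tween. Primary antibodies overnight at 4 °C (Akt, P-Akt Ser473, STAT-3, caspase-3, PARP, cyclin D, cyclin A, Bcl-xL, Bak, Bid, Bim), then HRP secondary and ECL detection. GAPDH as loading control.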
# [2] = Stability in human plasma assessed as compound remaining at 2 uM incubated for 120 mins by RF-MS analysis; assay type: ADME, cell-free; settings: read-out: Stability
# Procedure, shortened: (§2)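 Human plasma stability, plasma protein binding and liver microsome stability, each run in triplicate. Error deviations below 10 %.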
# [3] = system: CCRF-CEM; assay: Induction of cell cycle arrest in human CCRF-CEM cells assessed as downregulation of total STAT3 expression at 5 times IC50 incubated for 24 hrs by Western blotting analysis; assay type: functional, cell-based; procedure, shortened: as §1
# [4] = Metabolic stability in human liver microsomes assessed as parent compound remaining at 2 uM incubated for 15 mins in presence of NADPH by RF-MS analysis; assay type: ADME, Microsome; settings: read-out: Stability; procedure, shortened: as §2
# [5] = system: K562; assay: Cytotoxicity against human K562 cells assessed as inhibition of cell growth incubated for 72 hrs by MTS assay; assay type: functional, cell-based; settings: K562, 72 h
# Procedure, shortened: (§3)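 MTS assay on eight human cancer lines and two non-tumour fibroblast lines. IC50 is the concentration that inhibits cell growth by 50 %. SD typically up to 15 % of the mean.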
# [6] = system: CCRF-CEM; assay: Induction of apoptosis in human CCRF-CEM cells assessed as late apoptotic cells at 5 times IC50 incubated for 24 hrs by Annexin V-FITC and PI staining based flow cytometric analysis (reference value: 0.4 %); assay type: functional
# Procedure, shortened: (§4)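 Washed in Ca2+-containing binding buffer, then stained 15 min at room temperature in the dark with Annexin V-FITC and propidium iodide (PI at half the kit-recommended level). Read at once by flow cytometry with a 488 nm laser, ≥10,000 cells. Debris excluded; quadrants viable, early apoptotic, late apoptotic/necrotic, necrotic. Three independent experiments.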
# [7] = system: HCT-116; assay: Cytotoxicity against human HCT-116 cells assessed as inhibition of cell growth incubated for 72 hrs by MTS assay; assay type: functional, cell-based; settings: HCT-116, 72 h; procedure, shortened: as §3
# [8] = system: CCRF-CEM; assay: Induction of apoptosis in human CCRF-CEM cells assessed as upregulation of BIM expression at 1 to 5 times IC50 incubated for 24 hrs by Western blotting analysis; assay type: functional, cell-based; procedure, shortened: as §1
# [9] = Stability in human plasma assessed as compound remaining at 2 uM incubated for 60 mins by RF-MS analysis; assay type: ADME, cell-free; settings: read-out: Stability; procedure, shortened: as §2
# [10] = system: HCT 116 TP53(-/-); assay: Cytotoxicity against human HCT116-p53-null cells assessed as inhibition of cell growth incubated for 72 hrs by MTS assay; assay type: functional, cell-based; procedure, shortened: as §3
# [11] = system: CCRF-CEM; assay: Cytotoxicity against human CCRF-CEM cells assessed as inhibition of cell growth incubated for 72 hrs by MTS assay; assay type: functional, cell-based; procedure, shortened: as §3
# [12] = system: CCRF-CEM; assay: Induction of apoptosis in human CCRF-CEM cells assessed as late apoptotic cells at 1 times IC50 incubated for 24 hrs by Annexin V-FITC and PI staining based flow cytometric analysis (reference value: 0.4 %); assay type: functional; procedure, shortened: as §4
# [13] = system: U2OS; assay: Cytotoxicity against human U2OS cells assessed as inhibition of cell growth incubated for 72 hrs by MTS assay; assay type: functional, cell-based; procedure, shortened: as §3
# [14] = system: CCRF-CEM; assay: Induction of apoptosis in human CCRF-CEM cells assessed as downregulation of BCL-XL expression at 5 times IC50 incubated for 24 hrs by Western blotting analysis; assay type: functional, cell-based; procedure, shortened: as §1
# [15] = Cytotoxicity against human MRC5 cells assessed as inhibition of cell growth incubated for 72 hrs by MTS assay; assay type: toxicity, cell-based; procedure, shortened: as §3
# [16] = system: Mitochondrial membrane; assay: Induction of mitochondrial membrane potential depolarization in human CCRF-CEM cells assessed as fold increase in fluorescence intensity at 5 times IC50 incubated for 24 hrs by JC-1 staining based flow cytometry; assay type: cell membranes
# [17] = Metabolic stability in human liver microsomes assessed as parent compound remaining at 2 uM incubated for 30 mins in presence of NADPH by RF-MS analysis; assay type: ADME, Microsome; settings: read-out: Stability; procedure, shortened: as §2
# [18] = system: CCRF-CEM; assay: Inhibition of DNA synthesis in human CCRF-CEM cells at 1 times IC50 incubated for 24 hrs by BrdU incorporation based flow cytometry; assay type: functional
# Procedure, shortened: (§5)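 Fixed in ice-cold 70 % ethanol, DNA denatured in 2 M HCl for 30 min, neutralised with borax. Stained with anti-BrdU plus FITC secondary, then PI/RNase A for 1 h. Flow cytometry; % BrdU-positive cells.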
# [19] = system: CCRF-CEM; assay: Inhibition of RNA synthesis in human CCRF-CEM cells at 1 times IC50 incubated for 24 hrs by BrU incorporation based flow cytometry; assay type: functional
# Procedure, shortened: (§6)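 Fixed in 1 % paraformaldehyde/0.05 % NP-40 (15 min at room temperature, then 4 °C overnight). Stained with cross-reacting anti-BrdU plus FITC secondary (45 min each), then PI/RNase A. Flow cytometry; % BrU-positive cells.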
# [20] = system: A549; assay: Cytotoxicity against human A549 cells assessed as inhibition of cell growth incubated for 72 hrs by MTS assay; assay type: functional, cell-based; settings: A549, 72 h; procedure, shortened: as §3
# [21] = system: CCRF-CEM; assay: Inhibition of RNA synthesis in human CCRF-CEM cells at 5 times IC50 incubated for 24 hrs by BrU incorporation based flow cytometry; assay type: functional; procedure, shortened: as §6
# [22] = system: CCRF-CEM; assay: Induction of cell cycle arrest in human CCRF-CEM cells assessed as increase in accumulation of G0/G1 phase at 5 times IC50 incubated for 24 hrs by RNase/PI staining based flow cytometry; assay type: functional
# Procedure, shortened: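 Propidium iodide staining and flow cytometry with a 488 nm laser, ≥10,000 intact cells. Phase proportions compared with untreated cells; SEM of three independent experiments.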
# [23] = Cytotoxicity against human K562-Tax cells assessed as inhibition of cell growth incubated for 72 hrs by MTS assay; assay type: functional, cell-based; procedure, shortened: as §3
# [24] = system: CCRF-CEM; assay: Induction of apoptosis in human CCRF-CEM cells assessed as early apoptotic cells at 1 times IC50 incubated for 24 hrs by Annexin V-FITC and PI staining based flow cytometric analysis (reference value: 2.1 %); assay type: functional; procedure, shortened: as §4
# [25] = system: CEM-DNR; assay: Cytotoxicity against human CEM-DNR cells assessed as inhibition of cell growth incubated for 72 hrs by MTS assay; assay type: functional, cell-based; procedure, shortened: as §3
# [26] = system: CCRF-CEM; assay: Induction of apoptosis in human CCRF-CEM cells assessed as necrotic cells at 5 times IC50 incubated for 24 hrs by Annexin V-FITC and PI staining based flow cytometric analysis (reference value: 0.4 %); assay type: functional; procedure, shortened: as §4
# [27] = system: CCRF-CEM; assay: Induction of apoptosis in human CCRF-CEM cells assessed as early apoptotic cells at 5 times IC50 incubated for 24 hrs by Annexin V-FITC and PI staining based flow cytometric analysis (reference value: 2.1 %); assay type: functional; procedure, shortened: as §4
# [28] = system: CCRF-CEM; assay: Induction of cell cycle arrest in human CCRF-CEM cells assessed as downregulation of Cyclin D expression at 5 times IC50 incubated for 24 hrs by Western blotting analysis; assay type: functional, cell-based; procedure, shortened: as §1
# [29] = system: CCRF-CEM; assay: Induction of apoptosis in human CCRF-CEM cells assessed as upregulation of BID expression at 1 to 5 times IC50 incubated for 24 hrs by Western blotting analysis; assay type: functional, cell-based; procedure, shortened: as §1
# [30] = Cytotoxicity against human BJ cells assessed as inhibition of cell growth incubated for 72 hrs by MTS assay; assay type: toxicity, cell-based; procedure, shortened: as §3
# [31] = Metabolic stability in human liver microsomes assessed as parent compound remaining at 2 uM incubated for 60 mins in presence of NADPH by RF-MS analysis; assay type: ADME, Microsome; settings: read-out: Stability; procedure, shortened: as §2
# [32] = Stability in human plasma assessed as compound remaining at 2 uM incubated for 15 mins by RF-MS analysis; assay type: ADME, cell-free; settings: read-out: Stability; procedure, shortened: as §2
# [33] = system: CCRF-CEM; assay: Induction of apoptosis in human CCRF-CEM cells assessed as viable cells at 1 times IC50 incubated for 24 hrs by Annexin V-FITC and PI staining based flow cytometric analysis (reference value: 97.4 %); assay type: functional; procedure, shortened: as §4
# [34] = system: CCRF-CEM; assay: Induction of apoptosis in human CCRF-CEM cells assessed as necrotic cells at 1 times IC50 incubated for 24 hrs by Annexin V-FITC and PI staining based flow cytometric analysis (reference value: 0.4 %); assay type: functional; procedure, shortened: as §4
# [35] = system: Mitochondrial membrane; assay: Induction of mitochondrial membrane potential depolarization in human CCRF-CEM cells assessed as fold increase in fluorescence intensity incubated for 24 hrs by JC-1 staining based flow cytometry; assay type: cell membranes
# [36] = Stability in human plasma assessed as compound remaining at 2 uM incubated for 30 mins by RF-MS analysis; assay type: ADME, cell-free; settings: read-out: Stability; procedure, shortened: as §2
# [37] = system: CCRF-CEM; assay: Induction of cell cycle arrest in human CCRF-CEM cells assessed as downregulation of Cyclin A expression at 5 times IC50 incubated for 24 hrs by Western blotting analysis; assay type: functional, cell-based; procedure, shortened: as §1
# [38] = system: CCRF-CEM; assay: Induction of apoptosis in human CCRF-CEM cells assessed as viable cells at 5 times IC50 incubated for 24 hrs by Annexin V-FITC and PI staining based flow cytometric analysis (reference value: 97.4 %); assay type: functional; procedure, shortened: as §4
# [39] = system: CCRF-CEM; assay: Inhibition of DNA synthesis in human CCRF-CEM cells at 5 times IC50 incubated for 24 hrs by BrdU incorporation based flow cytometry; assay type: functional; procedure, shortened: as §5
# [40] = system: CCRF-CEM; assay: Induction of apoptosis in human CCRF-CEM cells assessed as downregulation of caspase-3 expression at 5 times IC50 incubated for 24 hrs by Western blotting analysis; assay type: functional, cell-based; procedure, shortened: as §1
# [41] = Plasma protein binding in human assessed as fraction bound at 10 uM incubated for 4 hrs by rapid equilibrium dialysis based RF-MS analysis; assay type: ADME, cell-free; settings: read-out: PPB (converted); procedure, shortened: as §2
smiles,measurement,setting,value
CC1(C)[C@@H](O)CC[C@]2(C)[C@H]3CC[C@@H]4[C@H]5[C@H](c6cc7c(c(-c8ccccc8)c6)C(=O)N(c6ccc(N)cc6)C7=O)CC[C@]5(C(=O)O)CC[C@@]4(C)[C@]3(C)CC[C@@H]12,Activity,[1],Active; Slight Activity Observed
same,"remaining at 2 h, 2 µM",[2],89%
same,Activity,[3],Active
same,"remaining at 0.25 h, 2 µM",[4],100%
same,pIC50,[5],4.68
same,Activity,[6],4.7%
same,pIC50,[7],4.92
same,Activity,[8],Active
same,"remaining at 1 h, 2 µM",[9],93%
same,pIC50,[10],4.77
same,pIC50,[11],5.39
same,Activity,[12],2.8%
same,pIC50,[13],4.81
same,Activity,[14],Active
same,IC50 at 72 h,[15],19.4 µM
same,fold change (FC),[16],> 20
same,"remaining at 0.5 h, 2 µM",[17],102%
same,inhibition (INH),[18],30%
same,inhibition (INH),[19],24%
same,pIC50,[20],4.68
same,inhibition (INH),[21],45.4%
same,Activity,[22],Active
same,pIC50,[23],5.36
same,Activity,[24],4.8%
same,pIC50,[25],5.20
same,Activity,[26],0%
same,Activity,[27],7.8%
same,Activity,[28],Active
same,Activity,[29],Active
same,IC50 at 72 h,[30],40.6 µM
same,"remaining at 1 h, 2 µM",[31],97%
same,"remaining at 0.25 h, 2 µM",[32],106%
same,Activity,[33],92.4%
same,Activity,[34],0%
same,Activity,[35],Dose-dependent-effect
same,"remaining at 0.5 h, 2 µM",[36],92%
same,Activity,[37],Active
same,Activity,[38],87.5%
same,inhibition (INH),[39],13.6%
same,Activity,[40],Active
same,"fraction unbound at 4 h, 10 µM",[41],0.37
